STEP inh: inhibitors of human striatal-enriched phosphatase STEP; P54829; recombinant STEP, OMFP fluorogenic substrate, fluorescence; inhibition, % at 20 µM; 360,000 compounds, 0.25% hits; AID 588621;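 active means inhibition at 20 µM, scaled per plate between control wells, above about 37%, limit read from the data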
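System: STEP (striatal-enriched tyrosine phosphatase) enzyme, cell-free; medium: Bis-Tris pH 6.0 buffer with DTT, detergent; dosing: 20 µM, 1% DMSO; times: reaction 20 min, ambient temperature; detection: fluorescence, 480/540 nm; read-out basis: normalized % inhibition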
SUMO1-SIM PPI: alters human SUMO1 binding to SIM partners; SUMO1 binding to a labelled peptide, TR-FRET, 1 h; inhibition, % at 20 µM; 360,000 compounds, 0.33% hits; in the data active means inhibition above about 37%
Target sequence (P63165 whole entry, looked up): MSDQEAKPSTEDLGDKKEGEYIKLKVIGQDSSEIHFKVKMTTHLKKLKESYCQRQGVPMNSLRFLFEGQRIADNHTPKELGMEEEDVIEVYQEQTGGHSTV
DNMT1 inh: DNMT1 (human) enzyme inhibition | inhibition (reported as % activation of signal), % at 10 µM | DNMT1 molecular beacon, Hinp1I cleavage, fluorescence | P26358 | 360,000 compounds, 0.83% hits; in the data active means inhibition above about 50%
HKDC1 inh: HKDC1 (human) hexokinase inhibition. Q2TB90. recombinant HKDC1, G6PDH/diaphorase resazurin coupled fluorescence. inhibition, % at 20 µM. 340,000 compounds, 0.16% hits;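 active means inhibition above about 35% when tested at 20 µM, limit read from the data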
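Assay system – recombinant HKDC1 (HK5) hexokinase enzyme, produced in-house · Input – HKDC1 at 5 µg/mL · Reagent – glucose plus 1 mM ATP as hexokinase substrates · Timing – 90 min reaction incubation at room temperature, dark · Measured by – G6PDH/diaphorase-coupled fluorescence, 1 mM NADP, 100 µM resazurin, 525/613 nm · Benchmarks – DMSO-enzyme wells negative, buffer-substituted wells positive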
LMPTP inh: LMPTP (human) inhibition; P24666; recombinant LMPTP-A, OMFP fluorogenic substrate, fluorescence intensity; inhibition, % at 20 µM; 360,000 compounds, 0.22% hits; AID 651560;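 active means compounds that cut the enzyme signal by at least half of the control window in the single-dose screen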
Target sequence (P24666 whole entry, looked up): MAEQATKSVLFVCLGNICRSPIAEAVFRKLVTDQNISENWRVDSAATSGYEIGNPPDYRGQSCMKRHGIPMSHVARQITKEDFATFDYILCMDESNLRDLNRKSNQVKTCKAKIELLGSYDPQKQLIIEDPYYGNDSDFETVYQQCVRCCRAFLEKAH
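Material: LMPTP-A; amount: 0.625 nM enzyme; doses: single 20 µM dose; times: reaction 50 min, room temperature, dark; technique: fluorescence intensity of OMFP turnover product; benchmarks: no-enzyme and uninhibited controls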
Scp-1 inhibitor: Scp-1 (human) phosphatase inhibition; Q9GZU7; Recombinant Scp1, phosphopeptide, malachite green phosphate absorbance; inhibition, % at 20 µM; 340,000 compounds, 0.88% hits; AID 493091;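 active means inhibition above about 50% at 20 µM, limit read from the data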
Target sequence (Q9GZU7 76-261 limits assumed): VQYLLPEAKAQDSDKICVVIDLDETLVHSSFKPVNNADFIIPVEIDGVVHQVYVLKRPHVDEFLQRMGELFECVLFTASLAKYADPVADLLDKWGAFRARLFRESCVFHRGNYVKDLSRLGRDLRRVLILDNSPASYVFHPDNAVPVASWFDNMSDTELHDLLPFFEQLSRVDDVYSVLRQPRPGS
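System: SCP-1 catalytic domain; Reagent: Phospho 17-mer peptide substrate; Doses: one concentration, 20 µM, with 1.0% DMSO; Incubation: 45 min room-temperature reaction, 5 min colour, 30 min stabiliser; Signal: Phosphate-binding colour reagent, absorbance read at 630 nm.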
DNMT1 interf DR: shows spectral interference in the DNMT1 beacon assay; shares compounds with DNMT1 inh; molecular beacon fluorescence, spectral interference counter-screen; IC50, µM; 200 tested, under 10 active; AID 602382; call rule not given here
DNMT1 inh conf: confirmation of human DNMT1 inhibitors; shares compounds with DNMT1 inh; DNMT1 molecular beacon HinP1I cleavage, fluorescence; inhibition, % at 10 µM; 2,300 compounds, 8% hits; AID 602385;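 active means average inhibition of at least 30% in the single-concentration confirmation test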
Beacon interf: counter-screen for DNMT1 inhibitors: spectral interference | 2,300 compounds, 1% hits | DNMT1 molecular beacon spectral interference counterscreen, fluorescence 485/520 | activation (fluorescence interference), % at 10 µM | shares compounds with DNMT1 inh;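 active means activation of at least 30% at 10 µM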;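 further: DNMT1 catalytic domain with a HinP1I cleavage step and a FAM/dabcyl DNA beacon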
Large screens that a line does not name were inactive (follow-up assays come after a bar, where shown). Sampled rows, rich in hits. Any-hit rate of the full collection: about 1.8%.

CCc1cccc(OCCCCN(CC)CC)c1	DNMT1 inh 55 | DNMT1 inh conf inactive | Beacon interf inactive
CC(C)c1nc(SCC(=O)Nc2c[nH]c(=O)[nH]c2=O)c2cnn(-c3ccccc3)c2n1	DNMT1 inh 53 | DNMT1 inh conf inactive | Beacon interf inactive
CN1CCN(C(=O)CCn2c(=S)[nH]c3ccccc3c2=O)CC1	none (no result: HKDC1 inh, Scp-1 inhibitor)
Cc1ccc(-c2[nH]ncc2/C=N/n2c(COc3ccccc3)nc3ccccc3c2=O)cc1	DNMT1 inh 67 | DNMT1 inh conf inactive | Beacon interf inactive
CCCc1ccc(C(O)c2ncc(-c3ccc(OC)cc3)[nH]2)cc1 (centres undefined)	none (no result: HKDC1 inh, Scp-1 inhibitor)
O=C(O)C1CCCCC1C(=O)Nc1cc(Cl)ccc1Cl (centres undefined)	none (no result: STEP inh, SUMO1-SIM PPI, DNMT1 inh, LMPTP inh)
O=C(Nc1sc2c(c1C(=O)O)CCCCC2)c1ccccc1	none
Cc1cc(Cl)c2oc(C(=O)N(C)CCc3cnn(C)c3)c(C)c2c1	none
C=CCn1c(=O)c(C(=O)NC(C)c2ccccc2)c(O)c2ccccc21 (centres undefined)	DNMT1 inh 84 | DNMT1 inh conf inactive | Beacon interf inactive
CCN(CC)CCN1CCN(c2cnc(C)cn2)CC1	none (no result: HKDC1 inh, Scp-1 inhibitor)
CCc1nc(Nc2ccc(OC)c(OC)c2)c2nnn(Cc3ccccc3Cl)c2n1	DNMT1 inh 105 | DNMT1 inh conf inactive | Beacon interf inactive
COc1cccc2cc(C(=O)NC(C)c3ccccc3)c(=O)oc12 (centres undefined)	none
O=C1Cc2cccc(=O)c(O)c2C(=O)O1	DNMT1 inh 81 (no result: HKDC1 inh, Scp-1 inhibitor) | DNMT1 inh conf inactive | Beacon interf inactive
O=C1CC(N2CCN(c3ccccc3)CC2)C(=O)N1c1cccc(Cl)c1 (centres undefined)	DNMT1 inh 71 | DNMT1 inh conf inactive | Beacon interf 77
CCOC(=O)CC1(NC(=O)c2cc(COc3cccc(OC)c3)on2)CCCCC1	none
CCCCCCCCc1nnc(NC(=O)c2ccco2)s1	DNMT1 inh 113 | DNMT1 interf DR inactive | DNMT1 inh conf 59 | Beacon interf inactive
CC(C)(C)OC(=O)NCCc1onc(-c2cccc([N+](=O)[O-])c2)c1C(=O)O	none (no result: HKDC1 inh, Scp-1 inhibitor)
COc1ccc(-n2c(=S)[nH]c3cc(C(=O)N4CCN(c5ccccc5)CC4)ccc3c2=O)cc1	none
Cc1c(C(=O)OCC(=O)N2CC(=O)Nc3ccccc32)oc2ccc(Br)cc12	DNMT1 inh 51 | DNMT1 inh conf inactive | Beacon interf inactive
c1ccc2c(-c3cc(NCc4ccncc4)n4nccc4n3)cccc2c1	none (no result: HKDC1 inh, Scp-1 inhibitor)
Cc1ccc(-c2nc3ccccc3o2)cc1NC(=S)NC(=O)c1cccs1	DNMT1 inh 55 | DNMT1 inh conf inactive | Beacon interf inactive
O=[N+]([O-])c1ccc(/C=C/C2=NN(c3ccccc3)C(c3ccco3)C2)o1 (centres undefined)	DNMT1 inh 75, Scp-1 inhibitor 79 | DNMT1 inh conf inactive | Beacon interf inactive
CN1CCN(C(=O)CN(c2ccccc2)S(=O)(=O)N(C)C)CC1	none (no result: STEP inh, SUMO1-SIM PPI, DNMT1 inh, LMPTP inh)
NS(=O)(=O)c1ccc(N=Nc2ccc(=O)[nH]c2O)cc1	STEP inh 85, DNMT1 inh 100, Scp-1 inhibitor 86 | DNMT1 interf DR inactive | DNMT1 inh conf inactive | Beacon interf inactive
CCCCCc1c(CC)ncn1CCc1ccccc1OC	none (no result: STEP inh, DNMT1 inh, HKDC1 inh, Scp-1 inhibitor)
O=C(CSc1ccc2c(c1)OCCO2)N1CCN(c2ccccc2)CC1	none
CCC(C)NC(=O)CSc1nnc(-c2cc(OC)c(OC)c(OC)c2)c(-c2cc(OC)c(OC)c(OC)c2)n1 (centres undefined)	none
O=C(NCC1CCCO1)c1nn2c(C(F)(F)F)cc(-c3ccc(Br)o3)nc2c1Br (centres undefined)	none
COc1ccc(S(=O)(=O)N(C)C[C@H]2Oc3ccc(NC(=O)NC(C)C)cc3C(=O)N([C@H](C)CO)C[C@@H]2C)cc1	none
CC(C=NNC(=O)C(=O)NN=CC(C)=Cc1ccccc1)=Cc1ccccc1	DNMT1 inh 63 | DNMT1 inh conf inactive | Beacon interf inactive
OC1CCCN(Cc2ccc3ccc4cccc5ccc2c3c45)C1 (centres undefined)	DNMT1 inh 65 | DNMT1 inh conf inactive | Beacon interf inactive
COc1ccc(-c2cc3ccccc3oc2=O)cc1NC(=O)c1ccc(Br)o1	DNMT1 inh 85 | DNMT1 inh conf inactive | Beacon interf inactive
CCOC(=O)C1CCCN(C(=O)c2cc(-c3ccco3)nc3ccccc23)C1 (centres undefined)	DNMT1 inh 100, LMPTP inh 51, Scp-1 inhibitor 85 | DNMT1 interf DR inactive | DNMT1 inh conf 65 | Beacon interf inactive
CN(C)c1cc(-c2ccc(Cl)cc2)oc(=O)c1Cl	none
COc1ccc(NC(=O)CC2Nc3cc(C)c(C)cc3NC2=O)c([N+](=O)[O-])c1 (centres undefined)	DNMT1 inh 59 | DNMT1 inh conf inactive | Beacon interf inactive
CCCCCN(C(=O)CCC(=O)OCc1ccc(C(C)C)cc1)c1c(N)n(CCCC)c(=O)[nH]c1=O	none
Cc1ccccc1-c1ccc(=O)n(CC(=O)Nc2ccc(-n3cnnn3)cc2)n1	DNMT1 inh 90 | DNMT1 inh conf inactive | Beacon interf inactive
Cc1cc(C)c2oc(-c3ccc(C)c(NC(=S)NC(=O)c4cccs4)c3)nc2c1	DNMT1 inh 51 | DNMT1 inh conf inactive | Beacon interf inactive
O=C(Cc1cccs1)N/N=C/C=C/c1ccco1	DNMT1 inh 66 | DNMT1 inh conf inactive | Beacon interf inactive
c1cc2ccc3ccc(CN4CCOCC4)c4ccc(c1)c2c34	none
CNC(=O)OC1CC2CC1[C@H]1CCCCN1C2=O (some centres undefined)	none (no result: STEP inh, DNMT1 inh, HKDC1 inh, Scp-1 inhibitor)
CCOC(=O)c1c(S(=O)(=O)N2CCCCC2C)c(C)n(C)c1C (centres undefined)	none
O=[N+]([O-])c1cccc2c(S(=O)(=O)N3CCCCC3)cccc12	none
COc1cc2c(cc1NC(=O)CSc1cccc[n+]1[O-])oc1ccccc12	DNMT1 inh 72 | DNMT1 inh conf inactive | Beacon interf inactive
CC(C)COC(=O)N(C)C[C@H]1OCc2cnnn2CCCC(=O)N([C@H](C)CO)C[C@@H]1C	none (no result: HKDC1 inh, Scp-1 inhibitor)
O=C(O)c1ccccc1/C=N/NC(=O)c1cc(-c2ccco2)nc2ccccc12	SUMO1-SIM PPI 57, DNMT1 inh 91, Scp-1 inhibitor 77 | DNMT1 interf DR inactive | DNMT1 inh conf 38 | Beacon interf inactive
CC(=O)Nc1ccc(S(=O)(=O)NCC(C)NS(=O)(=O)c2ccc(NC(C)=O)cc2)cc1 (centres undefined)	none

Source: PubChem BioAssay
